In test [1] the test system is Escherichia coli. In words: Inhibition of hydrolytic activity of Escherichia coli GGT using 7-(N-gamma-glutamylamino)-4-methylcoumarin as substrate assessed as release of AMC after 10 mins by fluorescence assay.
Test [2] concerns the target Glutathione hydrolase 1 proenzyme (Homo sapiens) (UniProt P19440). The experiment in a line: Inhibition of hydrolytic activity of human GGT using 7-(N-gamma-glutamylamino)-4-methylcoumarin as substrate assessed as release of AMC at 1 mM after 10 mins by fluorescence assay. A digest of the protocol:
(§1)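 Human GGT (HC-GTP, BSA-stabilised, used unpurified). Enzyme added to preincubated inhibitor plus 4.0 μM γ-Glu-AMC (final; Km 12.6 μM) in 100 mM sodium succinate pH 5.5, 25°C, no acceptor. AMC fluorescence (ex 350/em 440 nm) read continuously 10 min against AMC calibration; first-order fit of progress curves gives kobs; kon derived as kobs = kon[I]/(1+[S]/Km).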

Test [3] has the same target. In words: Inhibition of hydrolytic activity of human GGT using 7-(N-gamma-glutamylamino)-4-methylcoumarin as substrate assessed as release of AMC after 10 mins by fluorescence assay. The gist of the method:
as §1

The subject of test [4] is Escherichia coli. The experiment in a line: Inhibition of hydrolytic activity of Escherichia coli GGT using 7-(N-gamma-glutamylamino)-4-methylcoumarin as substrate assessed as release of AMC at 1 mM after 10 mins by fluorescence assay. The gist of the method:
(§2)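 E. coli enzyme purified from periplasmic fraction of recombinant E. coli K-12 (SH642). Time-dependent inactivation, pseudo-first-order: enzyme added to preincubated inhibitor plus 0.2 μM γ-Glu-AMC (final; equals Km) in 100 mM sodium succinate pH 5.5, 25°C, no acceptor substrate. AMC release (ex 350/em 440 nm) followed continuously 10 min; progress curves fit first-order for kobs; kon from kobs = kon[I]/(1+[S]/Km).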

The subject of test [5] is Escherichia coli. The experiment in a line: Inhibition of hydrolytic activity of Escherichia coli GGT using 7-(N-gamma-glutamylamino)-4-methylcoumarin as substrate assessed as release of AMC at 1 mM by fluorescence assay. Conditions: TDE = time-dependent effect. A digest of the protocol: as §2
Test [6] has as its system Escherichia coli. The experiment in a line: Binding affinity to Cys-Gly binding site of Escherichia coli GGT by ion-spray mass spectroscopy analysis.
For test [7], the target named is Glutathione hydrolase 1 proenzyme (Homo sapiens) (UniProt P19440). In words: Ratio of acivicin to compound for hydrolytic activity of human GGT.
Test [8] has the same target. In words: Irreversible inhibition of hydrolytic activity of human GGT using 7-(N-gamma-glutamylamino)-4-methylcoumarin as substrate assessed as release of AMC at 1 mM after 10 mins by fluorescence assay. The gist of the method: as §1
The target is the same in test [9]. The experiment in a line: Inhibition of hydrolytic activity of human GGT using 7-(N-gamma-glutamylamino)-4-methylcoumarin as substrate assessed as release of AMC by fluorescence assay. As to conditions: TDE = time-dependent effect. A digest of the protocol:
as §1

The subject of test [10] is Escherichia coli. In words: Inhibition of hydrolytic activity of Escherichia coli GGT using 7-(N-gamma-glutamylamino)-4-methylcoumarin as substrate assessed as release of AMC at 1.5 mM after 10 mins by fluorescence assay. A digest of the protocol:
as §2

Data on 14 compounds can be found in ChEMBL document CHEMBL3102799, “Glutathione-analogous peptidyl phosphorus esters as mechanism-based inhibitors of γ-glutamyl transpeptidase for probing cysteinyl-glycine binding site” (Bioorg Med Chem, 2014).

Activity calls are given as the source filed them. No cut-off for these calls is given here.

Sequence of Glutathione hydrolase 1 proenzyme (Homo sapiens) (P19440 1-380 limits assumed): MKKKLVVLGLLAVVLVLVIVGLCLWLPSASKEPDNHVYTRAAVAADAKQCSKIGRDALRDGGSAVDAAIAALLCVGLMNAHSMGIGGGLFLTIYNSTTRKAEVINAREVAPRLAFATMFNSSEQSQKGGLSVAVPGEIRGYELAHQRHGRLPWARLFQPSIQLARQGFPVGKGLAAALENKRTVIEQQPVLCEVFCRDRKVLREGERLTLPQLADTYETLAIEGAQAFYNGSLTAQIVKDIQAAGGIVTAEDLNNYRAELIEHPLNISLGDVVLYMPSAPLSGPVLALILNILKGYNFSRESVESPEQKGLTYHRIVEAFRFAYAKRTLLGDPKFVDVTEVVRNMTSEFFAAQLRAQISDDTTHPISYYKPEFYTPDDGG
Sequence of Glutathione hydrolase 1 proenzyme (Homo sapiens) (P19440 381-569 limits assumed): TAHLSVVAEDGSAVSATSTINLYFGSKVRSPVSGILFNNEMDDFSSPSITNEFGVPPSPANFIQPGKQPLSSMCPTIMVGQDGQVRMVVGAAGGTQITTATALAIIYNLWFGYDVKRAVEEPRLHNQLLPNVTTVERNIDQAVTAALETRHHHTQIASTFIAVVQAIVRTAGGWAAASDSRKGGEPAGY

Consider `CCCC[C@H](O[P@](=O)(CCC(N)C(=O)O)Oc1ccccc1)C(=O)NCC(=O)O` (stereo partly drawn), for which, in the test on Escherichia coli [1], the K turned out to be 1.7 M⁻¹ s⁻¹. The inhibition result in [2] is “inactive”.
Take `N[C@H](C(=O)O)[C@@H]1CC(Cl)=NO1`: the K with Escherichia coli [1] was 4200 M⁻¹ s⁻¹; in test [3] it was 0.4 M⁻¹ s⁻¹.
For `CCC(OP(=O)(CCC(N)C(=O)O)Oc1ccccc1)C(=O)NCC(=O)O` (mixture of isomers) the same measures were 80 M⁻¹ s⁻¹ and 75 M⁻¹ s⁻¹.
Turning to `CCCC[C@@H](O[P@@](=O)(CCC(N)C(=O)O)Oc1ccccc1)C(=O)NCC(=O)O` (mixture of isomers), the inhibition entry (in test [2]; in the test on Escherichia coli [4]) was “inactive” throughout.
For `CCCC[C@@H](O[P@](=O)(CCC(N)C(=O)O)Oc1ccccc1)C(=O)NCC(=O)O` (mixture of isomers), the K in the test on Escherichia coli [1] came out at 1.3 M⁻¹ s⁻¹. Also, the inhibition entry in [2] was “inactive”.
For the compound `CCCC[C@H](O[P@@](=O)(CCC(N)C(=O)O)Oc1ccccc1)C(=O)NCC(=O)O` (mixture of isomers), the K in the test on Escherichia coli [1] came out at 50.7 M⁻¹ s⁻¹; in test [3] it was 63.2 M⁻¹ s⁻¹. Also, the inhibition result with Escherichia coli [5] is “tde”.
With `CCCC[C@H](O[P@@](=O)(CCC(N)C(=O)O)Oc1ccccc1)C(=O)OC` (mixture of isomers), the K in the test on Escherichia coli [1] came out at 8.83 M⁻¹ s⁻¹. In test [2], the inhibition entry was “inactive”. For the same compound, the inhibition result with Escherichia coli [5] is “tde”.
Turning to `CC[C@H](O[P@@](=O)(CCC(N)C(=O)O)Oc1ccccc1)C(=O)NCC(=O)O` (mixture of isomers), in the test with Escherichia coli [6], the result was Active. The K was found to be 109 M⁻¹ s⁻¹ in the test on Escherichia coli [1] and 145 M⁻¹ s⁻¹ in test [3]. Moreover, the inhibition result in the test on Escherichia coli [5] is “tde”. In addition, in test [7], the Ratio is greater than 360. Also, in [8], the inhibition result is “Active”.
Regarding `CC[C@H](O[P@](=O)(CCC(N)C(=O)O)OC)C(=O)NCC(=O)O` (mixture of isomers), the inhibition result (in test [2]; in the test with Escherichia coli [4]) was “inactive” in each case.
As for `NC(CCP(=O)(OCC(=O)NCC(=O)O)Oc1ccccc1)C(=O)O` (mixture of isomers), the K was determined as 80.6 M⁻¹ s⁻¹ with Escherichia coli [1] and 44.5 M⁻¹ s⁻¹ in test [3].
In the case of `NC(CC[P@@](=O)(Oc1ccccc1)O[C@@H](CCl)C(=O)NCC(=O)O)C(=O)O` (mixture of isomers), the K in the test with Escherichia coli [1] was 188 M⁻¹ s⁻¹; in test [3], 40.3 M⁻¹ s⁻¹. The inhibition entry in the test with Escherichia coli [5] is “tde”.
Taken in the same sequence, the figures for `NC(CC[P@@](=O)(Oc1ccccc1)O[C@@H](CI)C(=O)NCC(=O)O)C(=O)O` (mixture of isomers) were 98.4 M⁻¹ s⁻¹, 43.6 M⁻¹ s⁻¹ and “tde”.
As to `NC(CC[P@@](=O)(Oc1ccccc1)O[C@@H](Cc1ccccc1)C(=O)NCC(=O)O)C(=O)O` (mixture of isomers), the values for the K (with Escherichia coli [1]; in test [3]) were 389 M⁻¹ s⁻¹ and 4.44 M⁻¹ s⁻¹, respectively. Also, the inhibition entry in the test with Escherichia coli [5] was “tde”.
Regarding `N[C@@H](CCP(=O)(CCC(=O)NCC(=O)O)Oc1ccccc1)C(=O)O` (mixture of isomers), the inhibition entry in [9] is “tde”. Also, the K in test [3] was 1.35 M⁻¹ s⁻¹. Moreover, in the test with Escherichia coli [10], the inhibition entry is “inactive”.
